Laboratory results as given in ChEMBL document CHEMBL1155099, “Natural products in parallel synthesis: triazole libraries of nonactic acid” (2008).
Calls of active or inactive are those of the source.

Columns and labels:
Type in all cases: functional, organism-based
Escherichia coli = test: Antibacterial activity against Escherichia coli at 1 mM by almar blue dye reduction assay
Procedure, shortened: (§1)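 Single-point primary screen at 1 mM using Alamar Blue dye reduction as the growth read-out.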

Bacillus cereus = test: Antibacterial activity against Bacillus cereus at 1 mM by almar blue dye reduction assay; procedure, shortened: as §1
Saccharomyces cerevisiae = test: Antifungal activity against Saccharomyces cerevisiae at 1 mM by almar blue dye reduction assay; procedure, shortened: as §1
Cryptococcus neoformans = test: Antifungal activity against Cryptococcus neoformans at 1 mM by almar blue dye reduction assay; procedure, shortened: as §1
Pseudomonas aeruginosa = test: Antibacterial activity against Pseudomonas aeruginosa at 1 mM by almar blue dye reduction assay; procedure, shortened: as §1
Bacillus subtilis = test: Antibacterial activity against Bacillus subtilis at 1 mM by almar blue dye reduction assay; procedure, shortened: as §1
Candida albicans = test: Antifungal activity against Candida albicans at 1 mM by almar blue dye reduction assay; procedure, shortened: as §1
Staphylococcus aureus = test: Antibacterial activity against Staphylococcus aureus at 1 mM by almar blue dye reduction assay; procedure, shortened: as §1
Bacillus anthracis = test: Antibacterial activity against Bacillus anthracis at 1mM by almar blue dye reduction assay

Measured: Activity

CCN(CC)C(=O)[C@H](C)C1CCC(C[C@@H](C)n2cc(C#CCOC(=O)Nc3cccc(C)c3)nn2)O1 (single isomer, unassigned)
inactive: all assays above

CC(C)NC(=O)[C@H](C)[C@H]1CC[C@@H](C[C@@H](C)n2cc(C#CCC3CCCC3)nn2)O1
inactive: all assays above

CC(C)NC(=O)[C@H](C)[C@H]1CC[C@@H](C[C@@H](C)n2cc(C#Cc3ccc(-c4ccccc4)cc3)nn2)O1
inactive: all assays above

C[C@H](C[C@@H]1CC[C@H]([C@@H](C)C(=O)N(C)Cc2ccccc2)O1)n1cc(C#CCOc2cccc(-c3ccccc3)c2)nn1
inactive: all assays above

COCCNCC#Cc1cn([C@H](C)C[C@@H]2CC[C@H]([C@@H](C)C(=O)N3CCN(CC4CCCO4)CC3)O2)nn1 (some centres not stated)
inactive: all assays above

Cc1cccc(NC(=O)OCC#Cc2cn([C@H](C)CC3CCC([C@@H](C)C(=O)NC(C)C)O3)nn2)c1 (single isomer, unassigned)
inactive: all assays above

C[C@H](C[C@@H]1CC[C@H]([C@@H](C)C(=O)N2CCN(CC3CCCO3)CC2)O1)n1cc(C#CCOc2ccc(Br)cc2)nn1 (some centres not stated)
inactive: all assays above

CC(C)NC(=O)[C@H](C)[C@H]1CCC(C[C@@H](C)n2cc(C#Cc3ccccc3[N+](=O)[O-])nn2)O1 (single isomer, unassigned)
inactive: all assays above

C[C@H](C[C@@H]1CC[C@H]([C@@H](C)C(=O)N2CCN(CC3CCCO3)CC2)O1)n1cc(C#CC2=CCCCC2)nn1 (some centres not stated)
inactive: all assays above

CCC(=O)OCC#Cc1cn([C@H](C)CC2CCC([C@@H](C)C(=O)N3CCN(CC4CCCO4)CC3)O2)nn1 (single isomer, unassigned)
inactive: all assays above

CCCCN(CC#Cc1cn([C@H](C)C[C@@H]2CC[C@H]([C@@H](C)C(=O)NC(C)C)O2)nn1)CCCC
inactive: all assays above

CCCNC(=O)NCC#Cc1cn([C@H](C)CC2CCC([C@@H](C)C(=O)N3CCN(CC4CCCO4)CC3)O2)nn1 (single isomer, unassigned)
inactive: all assays above

COc1ccc(OCC#Cc2cn([C@H](C)C[C@@H]3CC[C@H]([C@@H](C)C(=O)N(C)Cc4ccccc4)O3)nn2)cc1
inactive: all assays above

C[C@H](C[C@@H]1CC[C@H]([C@@H](C)C(=O)N(C)Cc2ccccc2)O1)n1cc(C#CCN2CCC(c3ccccc3)CC2)nn1
inactive: all assays above

CC(C)NC(=O)[C@H](C)[C@H]1CC[C@@H](C[C@@H](C)n2cc(C#Cc3ccc(Oc4ccccc4)cc3)nn2)O1
inactive: all assays above

COc1ccc(OCC#Cc2cn([C@H](C)C[C@@H]3CC[C@H]([C@@H](C)C(=O)N4CCCC4)O3)nn2)cc1
inactive: all assays above

C[C@H](C[C@@H]1CC[C@H]([C@@H](C)C(=O)N2CCN(CC3CCCO3)CC2)O1)n1cc(C#CCOc2ccc(C(F)(F)F)cc2)nn1 (some centres not stated)
inactive: all assays above

C[C@H](C[C@@H]1CC[C@H]([C@@H](C)C(=O)N(C)Cc2ccccc2)O1)n1cc(C#CCN2CCOCC2)nn1
inactive: all assays above

C[C@H](C[C@@H]1CC[C@H]([C@@H](C)C(=O)N(C)Cc2ccccc2)O1)n1cc(C#CCN2CCN(c3ccccc3)CC2)nn1
inactive: all assays above

CCCCCC#Cc1cn([C@H](C)C[C@@H]2CC[C@H]([C@@H](C)C(=O)NC(C)C)O2)nn1
inactive: all assays above

C[C@H](C[C@@H]1CC[C@H]([C@@H](C)C(=O)N(C)Cc2ccccc2)O1)n1cc(C#CCCCC#N)nn1
inactive: all assays above

COc1cccc(OCC#Cc2cn([C@H](C)C[C@@H]3CC[C@H]([C@@H](C)C(=O)N4CCN(CC5CCCO5)CC4)O3)nn2)c1OC (some centres not stated)
inactive: all assays above

CCN(CC)C(=O)[C@H](C)[C@H]1CC[C@@H](C[C@@H](C)n2cc(C#CCN(C)C)nn2)O1
inactive: all assays above
